Compounds with a hit are over-represented: about 3% of the library has one in this group of screens.
MEKK2mut PB1 HTS – MEK5 binding signal on mutant MEKK2 PB1, primary screen, biochemical, multiplex bead flow cytometry, Alexa488-MEK5; Alexa488-MEK5 binding to MEKK2 mutant; percent response, % at 10 µM; 290,000 tested, 0.35% active; AID 1530, 2009; in the data active = percent response above about 24%, passing the limit was not always enough
UBC13 polyUb – UBC13 polyubiquitin chain formation inhibitors, primary screen, biochemical, TR-FRET, uHTS. inhibition, % at 20 µM. Ubiquitin-conjugating enzyme E2 N (Homo sapiens), P61088. 330,000 tested, 0.47% active; in the data active = inhibition above about 45%, passing the limit was not always enough
Apaf-1 inh – inhibitors of human Apaf-1 apoptosome, primary screen, biochemical, DEVD-Rh110 fluorescence, uHTS. Apoptotic protease-activating factor 1 (Homo sapiens), O14727. reconstituted apoptosome caspase-3 activity. inhibition, % at 20 µM. 330,000 tested, 0.71% active; active = inhibition of at least 40% at 20 µM;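 note: plate controls were DMSO wells for no effect and DEVD-CHO caspase inhibitor wells for full effect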
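detection = Rh110 fluorescence intensity | test system = biochemical Apaf-1 apoptosome reconstitution | also added = cytochrome c and DEVD-Rh110 substrate | schedule = 30 min plus 50 min, RT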
MEKK3 PB1 HTS – modulators of MEKK3-MEK5 PB1 binding, primary screen, biochemical, wildtype MEKK3, multiplex bead flow cytometry, Alexa488-MEK5; bead-based flow cytometry, Alexa488-MEK5 binding to MEKK3; actives lie on both sides; 0 = blocked by unlabeled MEK5, 100 = vehicle; Mitogen-activated protein kinase kinase kinase 3 (Homo sapiens), Q99759; 290,000 tested, 1.4% active; AID 1529, 2009; binding response (% of control), % at 10 µM;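 active = binding response more than 3 SD above or below the average of its plate-row segment, actives on both sides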;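 note: Alexa488 bead fluorescence after subtracting the streptavidin-only scavenger bead signal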
Target sequence (Q99759 whole entry, looked up): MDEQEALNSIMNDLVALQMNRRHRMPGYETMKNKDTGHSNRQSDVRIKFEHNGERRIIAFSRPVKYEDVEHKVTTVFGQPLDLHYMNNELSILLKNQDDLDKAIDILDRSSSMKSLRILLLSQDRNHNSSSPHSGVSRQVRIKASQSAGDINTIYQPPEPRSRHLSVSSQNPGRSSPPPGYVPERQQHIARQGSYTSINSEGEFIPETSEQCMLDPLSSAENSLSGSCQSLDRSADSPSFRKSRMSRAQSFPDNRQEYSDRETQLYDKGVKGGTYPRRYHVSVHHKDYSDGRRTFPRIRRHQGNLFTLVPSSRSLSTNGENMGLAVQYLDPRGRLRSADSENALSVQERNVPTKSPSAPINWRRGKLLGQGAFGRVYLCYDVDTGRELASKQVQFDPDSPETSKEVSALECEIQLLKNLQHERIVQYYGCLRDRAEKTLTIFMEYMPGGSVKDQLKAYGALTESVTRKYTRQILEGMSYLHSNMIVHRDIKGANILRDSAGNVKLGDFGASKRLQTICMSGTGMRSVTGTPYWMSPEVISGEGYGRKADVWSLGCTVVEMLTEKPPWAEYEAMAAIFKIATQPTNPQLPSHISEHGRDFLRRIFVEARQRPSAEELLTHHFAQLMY
UCH37 inh – inhibitors of human UCH37 deubiquitinase, primary screen, biochemical, Ub-AMC cleavage, fluorescence | Ubiquitin carboxyl-terminal hydrolase isozyme L5 (Homo sapiens), Q9Y5K5 | purified proteasome/UCH37 | inhibition, % (concentration not given with the values) | 330,000 tested, 0.33% active;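 active = mean inhibition over replicate wells above about 20%, limit read from the data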;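 note: 0% = compound-free wells with enzyme and 100% = wells lacking proteasome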
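Reagent: Ub-AMC substrate; assay system: Proteasome-associated human UCH37 deubiquitinase; controls: no-proteasome and no-compound wells; read-out: % inhibition of Ub-AMC cleavage fluorescence; timing: 30 min preincubation with enzyme, 25 min cleavage at room temperature; signal: AMC fluorescence from Ub-AMC cleavage, excitation 355 nm, emission 460 nm; buffer or medium: Tris-HCl pH 7.4 plus ovalbumin, ATP-MgCl2, DTT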
MEKK2 WT-MEK5 – modulators of MEK5 binding to wildtype MEKK2, primary screen, biochemical, multiplex bead flow cytometry, Alexa488-MEK5; Mitogen-activated protein kinase kinase kinase 2 (Homo sapiens), Q9Y2U5; Alexa488-MEK5 binding to MEKK2 WT; actives lie on both sides; binding response (% of control), % at 10 µM; 290,000 tested, 1.1% active; AID 1531, 2009; in the data active = binding response below about 67% or above about 130%
MEKK2wt confirm – modulators of MEK5 binding to wildtype MEKK2, confirmation, biochemical, single concentration, multiplex bead flow cytometry | shares compounds with MEKK3 PB1 HTS | binding response (% of control), % at 10 µM | AID 1892, 2009 | 5,900 tested, 2.4% active | Alexa488-MEK5 binding to MEKK2 WT; actives lie on both sides; in the data active = binding response below about 16% or above about 210%; inactive = in between
MEKK2mut-MEK5 – mutant MEKK2 PB1-MEK5 binding signal retest – biochemical, single concentration, multiplex bead flow cytometry, confirmation. Alexa488-MEK5 binding to MEKK2 mutant. shares compounds with MEKK3 PB1 HTS. 5,900 tested, 2% active. percent response, % at 10 µM. AID 1893, 2009; in the data active = percent response mostly above about 71%, no sharp cut-off; inactive = mostly below about 38%;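 note: higher means compound restores mutant binding toward wildtype level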
MEKK3-MEK5 inh – MEKK3 wild-type PB1 binding to MEK5, inhibitors, confirmation, biochemical, bead multiplex flow cytometry, single concentration, wildtype; binding response (% of control), % at 10 µM; 5,900 tested, 1.8% active; shares compounds with MEKK3 PB1 HTS; Alexa488-MEK5 binding to MEKK3; stronger effect = lower value;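 active = binding response below 72% of control, or above a set upper limit, though filed actives all read lower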;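 note: 100% = DMSO only wells and 0% = binding blocked by excess unlabeled MEK5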
Casp3 UBC13 ctr – CASP3 inhibitor validation, counterassay for project on UBE2N polyubiquitination blockers, biochemical, one dose | shares compounds with UBC13 polyUb | Recombinant caspase-3, Caspase-Glo 3/7 luminescence, 60 min | inhibition, % at 20 µM | 1,400 tested, 4% active;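 active = mean inhibition across replicates above about 26%, limit read from the data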;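 note: plate controls were DMSO with caspase-3 for no effect and DMSO wells lacking enzyme for full effect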
UBC13 conf – UBC13 polyubiquitination inhibitors, single-point retest, confirmation, biochemical, TR-FRET, single concentration | shares compounds with UBC13 polyUb | inhibition, % at 10 µM | 1,400 tested, 68% active; in the data active = inhibition above about 45%
Numbers without * were called inactive; ? = inconclusive; / = no result given; [ ] = dose if it differs, or a comment.

SMILES	MEKK2mut PB1 HTS	UBC13 polyUb	Apaf-1 inh	MEKK3 PB1 HTS	UCH37 inh	MEKK2 WT-MEK5	MEKK2wt confirm	MEKK2mut-MEK5	MEKK3-MEK5 inh	Casp3 UBC13 ctr	UBC13 conf
Cc1cc(C)n(C)c(=O)c1C#N	-8	12	-3	100	2	96	/	/	/	/	/
Cn1cccc1/C=C1\SC(=S)N(NC(=O)c2ccccc2)C1=O	-3	/	/	87	11	83	/	/	/	/	/
COc1ccc(-c2noc(CCC(=O)NCC3CCN(Cc4cccc(C)c4)CC3)n2)cc1	39*	54*	6	116	5	143*	118	17	101	3	49*
CN(C)CCNC(=O)c1cc2c(s1)-c1ccc(Cl)cc1SC2	40*	62*	30	110	/	181*	152	27	106	-2	73*
NC1=NC[C@H](Cc2ccccc2)N1CCCCC1CCCCC1	13	86*	67*	111	2	151*	132	13	106	-2	80*
COc1ccc(Cn2cc3c(-c4ccc(F)cc4)nnc-3c3cc(OC)c(OC)cc32)cc1	57*	87*	34	118	-45	188*	208*	81*	109	-2	39
O=C(C[n+]1ccc(/C=C/c2ccccc2)cc1)c1ccc2c(c1)OCCO2	32	53*	17	101	/	174*	142	23	97	-2	20
O=C(NCCCN1CCCC1)c1ccc(Cn2c(=S)[nH]c3ccc(Br)cc3c2=O)cc1	25	48*	16	105	4	144*	119	7	97	12	?
Cc1ccc(C(=O)NCCN2C3=NC[C@H](Cc4ccc(O)cc4)N3C[C@H]2Cc2ccc(O)cc2)cc1Br	13	55*	9	106	4	143*	134	15	100	0	27
COc1ccccc1N(CC(=O)NCC1CCCO1)C(=O)CNS(=O)(=O)c1ccccc1 (stereo not given)	27	-9	-7	135*	4	116	112	19	110	/	/
COc1ccc(C(=O)c2c3ccccc3[n+]([O-])n2CCCN)cc1	/	-12	8	/	-1	/	/	/	/	/	/
NC1=NC[C@H](Cc2ccc(O)cc2)N1CCc1cccc2ccccc12	50*	61*	23	116	0	152*	150	25	98	-2	50*
CCCCN(C(=O)c1ccco1)c1c(N)n(CCC)c(=O)[nH]c1=O	/	13	-9	/	2	/	/	/	/	/	/
CCOc1cc(C2C(C#N)=C(N)Oc3n[nH]c(-c4ccccc4)c32)ccc1O (stereo not given)	8	83*	12	125*	5	113	99	-4	101	3	100*
C/C=C1\COC(C(=O)NCCN2CCCC2)(C(F)(F)F)C=C1C=C1CCCCC1 (stereo not given)	17	55*	24	103	3	141*	134	14	110	-1	52*
Cc1ccc(S(=O)(=O)Cn2nnnc2C(C(C)C)N2CCN(c3nc4ccccc4s3)CC2)cc1 (stereo not given)	-5	-5	14	93	2	98	/	/	/	/	/
O=C(N/N=C\c1ccc2c(c1)OCO2)c1cncc(Br)c1	-5	-5	4	101	/	100	/	/	/	/	/
COc1cccc2c1NC(C(=O)O)C1CC=CC21 (stereo not given)	-40	45*	20	79	0	29*[inhibitor]	86	-9	84	3	47*
CC(=O)N/C(=C\c1ccccc1)C(=O)N1CCOCC1	-10	-10	4	98	5	93	/	/	/	/	/
CCOC(=O)NN1C(=O)c2ccccc2NC1c1ccccc1 (stereo not given)	1	28	0	149*	-457	105	119	15	107	/	/
Cc1cnc(C(=O)Nc2cccc(-c3nnc4n3CCCCC4)c2)cn1	2	3	-5	101	3	102	/	/	/	/	/
COc1ccc(NC(=O)CCN2CCN(c3ccccc3F)CC2)c(OC)c1	-1	10	-5	103	-2	101	/	/	/	/	/
CN1CCc2c(sc3c2C(=O)NC(c2cn(Cc4ccccc4)c4ccccc24)N3)C1 (stereo not given)	66*	51*	17	92	-6	182*	240*	107*	109	-2	64*
CN(C)CCCn1c(SCC(=O)Nc2nc(-c3cccc(Br)c3)cs2)nc2ccccc2c1=O	55*	116*	29	128*	9	265*	272*	166*	114	2	134*
COc1cc2ccccc2cc1C(=O)Nc1ccc(N2CCN(C(=O)C(C)C)CC2)cc1	-13	-2	19	85	5	91	/	/	/	/	/
COc1cc2c3nnc(-c4ccc(F)cc4)c-3cn(Cc3ccc(F)cc3)c2cc1OC	36*	65*	26	91	-120	193*	190	57	100	-4	41

Screening data from PubChem.
